Molecules are shown by their SMILES.

In series [1] the test system is Trypanosoma brucei brucei. Kind of series: Antitrypanosomal activity against Trypanosoma brucei brucei MITat 1.2 variant 221. It is filed as functional, organism-based. The essentials: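 Bloodstream-form parasites (MITat 1.2, variant 221) grown axenically in HMI-9 medium, run by a previously reported protocol. Pentamidine and suramin included as standards. IC50 taken as the mean of three tests done on different days.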

Series [2] concerns Leishmania donovani. Briefly: Antileishmanial activity against Leishmania donovani promastigotes at 100 uM. In kind it is functional.
Series [3] has as its system Leishmania donovani. Briefly: Antileishmanial activity against Leishmania donovani axenic amastigotes. In kind it is functional, organism-based. The essentials: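 L. donovani amastigote-like parasites (WHO MHOM/SD/62/1S-CL2D), axenic; 3-day growth inhibition assay read with tetrazolium dye-based CellTiter reagent; IC50 determined.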
Series [4] deals with Leishmania donovani. Kind of series: Antileishmanial activity against Leishmania donovani promastigotes at 10 uM. It is filed as functional.
The test system of series [5] is Leishmania donovani. Briefly: Antileishmanial activity against Leishmania donovani promastigotes at 1 uM. It is filed as functional.
The subject of series [6] is Leishmania donovani. Briefly: Antileishmanial activity against Leishmania donovani promastigotes in RAW cells assessed as reduction in infection. In kind it is functional. Also noted: scale not given: the % may be the effect or the level left. The essentials: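 RAW 264.7 macrophages (1 × 10^6) plated 2 h, infected 6 h with stationary-phase luciferase-transfected L. donovani promastigotes at 20:1 parasite:macrophage; free parasites washed off with PBS; compound-treated; survival by luciferase luminescence 24 h later; triplicate; % reduction in infection versus untreated wells.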

The subject of the next series is Vero. Kind of series: Cytotoxicity against african green monkey Vero cells. In kind it is cell-based. To be noted: Chlorocebus sabaeus.
In a further series the test system is RAW. Kind of series: Cytotoxicity against mouse RAW cells. It is filed as cell-based. Summed up:
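RAW 264.7 murine macrophages in DMEM with 10% heat-inactivated FBS, antibiotics, 2 mM L-glutamine at 37 °C, 5% CO2; 1 × 10^5 cells treated or untreated with compounds for 48 h; viability read with alamarBlue.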

As usually defined, the IC50 is the concentration needed to halve the response being measured. For orientation: inhibition means the share of the control response that was lost under treatment. As to `COc1ccc2c(c1OC)[C@H](CC(C)=O)N(C)c1c-2ccc2cc3c(cc12)OCO3`, the IC50 was determined as 3.9 µM in series [1], 6.6 µM with Leishmania donovani [3] and 15.3 µM in the series with Vero. Moreover, 100 µM produced 100% inhibition with Leishmania donovani [2]. This compound returned an inhibition at 10 µM in the series on Leishmania donovani [4] of 87%. In addition, in the series with Leishmania donovani [5], at 1 µM the inhibition was 23%. Moreover, the Activity in the series with Leishmania donovani [6] was determined as 57.4%.
`COc1ccc2c(c1OC)CN(C)c1c-2ccc2cc3c(cc12)OCO3` [DIHYDROCHELERYTHRINE]: the IC50 in series [1] amounted to 0.8 µM; with Leishmania donovani [3] it was 2 µM; with Vero, 35.4 µM. In the series on Leishmania donovani [2], this compound returned an inhibition at 100 µM of 100%. Moreover, the inhibition at 10 µM in the series on Leishmania donovani [4] came out at 89%. In the series with Leishmania donovani [5], this compound registered an inhibition at 1 µM of 36%. Also, in the series on Leishmania donovani [6], the Activity amounted to 70.9%.
In the case of `CC(C)CNC(=O)/C=C/c1ccc2c(c1)OCO2` [FOGARAMIDE], in the series on RAW, the Activity result is recorded as “Non-toxic”.
In the case of `COc1ccc2c(c1OC)[C@H](CC(C)=O)N(C)c1c-2ccc2cc(O)c(O)cc12` [LUCIDAMINE A], the values for the IC50 (in series [1]; with Leishmania donovani [3]; with Vero) were 14.1 µM, 10.8 µM and 11.6 µM, respectively. In the series on Leishmania donovani [2], this compound had an inhibition at 100 µM of 100%. Testing at 10 µM with Leishmania donovani [4] gave an inhibition of 76%. This compound registered an inhibition at 1 µM with Leishmania donovani [5] of 23%. Moreover, the Activity result with RAW was “Toxic”.
In the case of `C=CC(C)(C)c1c(O)c(O)c(C(C)(C)C=C)c2c3c(ccc12)-c1ccc(OC)c(OC)c1[C@H](CC(C)=O)N3C` [LUCIDAMINE B], the IC50 in series [1] came to 4.1 µM; with Leishmania donovani [3], 6.8 µM; in the series with Vero, 17.5 µM. In the series on Leishmania donovani [2], this compound yielded an inhibition at 100 µM of 64%. This compound also had an inhibition at 10 µM with Leishmania donovani [4] of 48%. For the same compound, in the series on Leishmania donovani [5], the inhibition at 1 µM is 14%. The Activity result in the series on RAW is “Toxic”.
For `N=C(N)c1ccc(OCCCCCOc2ccc(C(=N)N)cc2)cc1` [PENTAMIDINE], the half-maximal inhibitory concentration (IC50) in series [1] stood at 0.0025 µM; in the series on Leishmania donovani [3], 1.3 µM; with Vero, 13.7 µM.
Turning to `c1cc2c(cc1[C@H]1OC[C@H]3[C@@H]1CO[C@@H]3c1ccc3c(c1)OCO3)OCO2` [SESAMIN], the Activity result with RAW is on record as “Non-toxic”.
`Cc1ccc(C(=O)Nc2ccc(S(=O)(=O)O)c3cc(S(=O)(=O)O)cc(S(=O)(=O)O)c23)cc1NC(=O)c1cccc(NC(=O)Nc2cccc(C(=O)Nc3cc(C(=O)Nc4ccc(S(=O)(=O)O)c5cc(S(=O)(=O)O)cc(S(=O)(=O)O)c45)ccc3C)c2)c1` [SURAMIN] yielded a 50% inhibitory concentration (IC50) in series [1] of 0.2 µM.

The values are drawn from ChEMBL document CHEMBL1141301, “Trypanocidal and antileishmanial dihydrochelerythrine derivatives from Garcinia lucida” (J Nat Prod, 2007).
